# Screening results: PubChem BioAssay, Sanford-Burnham Center for Chemical Genomics
# SENP8 block-1: SENP8 protease inhibition; Q96LD8; purified SENP8, Z-RLRGG-aminoluciferin cleavage, luminescence; inhibition, % at 10 µM; 330,000 tested, 1.2% active; AID 2540; in the data active = inhibition above about 50%
# SENP7 inh: blocks the human protease SENP7; Q9BQF6; recombinant SENP7, Z-RLRGG-aminoluciferin luminescence, 40 min; inhibition, % at 5 µM; 330,000 tested, 1.5% active; AID 434973;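 active = inhibition above about 50% at the single test dose, limit read from the data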;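 also: plate controls were DMSO with enzyme for no effect and no enzyme buffer wells for full effect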
# SENP8 block-2: SENP8 (human) protease inhibition; 360,000 tested, 0.64% active; recombinant SENP8, Nedd8 substrate fluorescence; inhibition, % at 20 µM; AID 602440; in the data active = inhibition mostly above about 40%, no sharp cut-off; inactive = mostly below about 27%
# SENP6 block: inhibitors of human SENP6 protease | AID 2599 | inhibition, % at 10 µM | Recombinant SENP6 catalytic domain, aminoluciferin luminescence | Q9GZR1 | 330,000 tested, 1.8% active;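 active = inhibition above about 50% at the single tested dose, limit read from the data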;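 also: plate controls were DMSO wells with enzyme for no effect and DMSO wells lacking enzyme for full effect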
# NRP1-CendR mod: NRP-1/CendR interaction modulation. O14786. FAM-RPARPAR peptide binding to NRP-1, fluorescence polarization. AID 602438. inhibition, % at 25 µM. 360,000 tested, 0.85% active;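 active = inhibition or corrected inhibition above about 18%, plus a signal ratio from 0.5 to 1.5, limit read from the data, passing the limit was not always enough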
# SENP1 FRET inh: SENP1 (human) catalytic domain inhibition; Q9P0U3; recombinant SENP1 catalytic domain, CyPet-SUMO1-YPet FRET cleavage; inhibition, % at 10 µM; 360,000 tested, 0.21% active; AID 624204;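 active = inhibition at least 30% at 10 µM, raw YFP signal under a set limit, fluorescence ratio 0.5 to 1.5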;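 also: 0% = enzyme with DMSO and 100% = no enzyme wells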
#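 Controls: no-enzyme wells low, DMSO-plus-enzyme wells high control. Test system: human recombinant His6-tagged SENP1 catalytic domain enzyme. Reagent: SFCypet-SUMO1-SFYpet FRET protein substrate, 25 nM final. Doses: one dose per compound, 10 µM, 0.5% DMSO. Detection: FRET, CFP and YFP emission. Timing: 50 min reaction at room temperature.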
# SENP8 conf: confirmation of human SENP8 protease inhibitors; shares compounds with SENP7 inh; Recombinant SENP8, Z-RLRGG-aminoluciferin luminescence, 60 min; inhibition, % at 12.5 µM; 6,200 tested, 40% active; AID 488912;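 active = mean inhibition across replicates above about 50%, limit read from the data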
# SENP6 confirm: human SENP6 inhibition, confirmed; shares compounds with SENP7 inh; recombinant SENP6, Z-RLRGG-aminoluciferin luminescence; inhibition, % at 12.5 µM; 6,200 tested, 58% active
# SENP7 conf: human SENP7 inhibition, confirmed. 6,200 tested, 69% active. inhibition, % at 12.5 µM. recombinant SENP7, Z-RLRGG-aminoluciferin luminescence, 40 min. shares compounds with SENP7 inh
# Casp3 SENP sel: selectivity test for SENP inhibitors: human caspase-3 inhibition; shares compounds with SENP7 inh; purified caspase-3, Z-DEVD-aminoluciferin luminescence, 60 min; 6,200 tested, 60% active; AID 488918; inhibition, % at 12.5 µM;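 active = mean inhibition above about 50%, limit read from the data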;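 also: plate controls were enzyme with DMSO for no effect and wells without caspase-3 for full effect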
# SENP luc ctr: counter-screen for SENP inhibitors: luminescence interference. 6,200 tested, 39% active. AID 488919. inhibition, % at 12.5 µM. shares compounds with SENP7 inh. Pre-incubated SENP8/Z-RLRGG-aminoluciferin, luciferase luminescence interference;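 active = mean inhibition above about 50% when retested at one dose, limit read from the data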;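 also: plate controls were DMSO wells with completed reaction for no effect and substrate without enzyme for full effect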
# The depositor's hits bear a star; i = inactive; nt = no result shown. Only some compounds are listed: those with a hit (about 3.3% of all), similar ones and a draw of the others.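 The calls were made as follows, unless noted: active = mean inhibition above about 50% in the one-dose retest (limit read from the data); inactive = the rest.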
SMILES,SENP8 block-1,SENP7 inh,SENP8 block-2,SENP6 block,NRP1-CendR mod,SENP1 FRET inh,SENP8 conf,SENP6 confirm,SENP7 conf,Casp3 SENP sel,SENP luc ctr
N#Cc1cnc2sc3ccccc3n2c1=N,92.7*,78.9*,-179.2,94.2*,-10.9,-24.5,94.6*,96.0*,100.3*,96.6*,93.9*
CC(C)C[C@@H]1CC2=C(C(=O)OC(C)(C)O2)[C@H](c2ccc(Cl)cc2)O1,nt,nt,10.4,nt,-14.1,1.4,nt,nt,nt,nt,nt
O=C(CCCc1ccccc1)c1ccc2c(c1)OCCO2,92.6*,95.7*,5.8,92.2*,8.3,-1.3,94.9*,96.6*,102.0*,90.8*,66.7*
CCOC(=O)c1cc(-c2cc3ccccc3o2)n[nH]1,33.0,53.8*,-7.5,72.0*,-11.0,-0.4,63.0*,60.6*,80.8*,48.0,32.6
O=C(Nc1ccccc1F)c1ccc(CSc2ncccn2)cc1,82.7*,88.1*,5.7,86.9*,10.1,2.4,85.5*,86.5*,96.5*,90.3*,88.2*
COc1ccc(C2=Nc3ccccc3N(C(=O)c3cnccn3)C2C(=O)NC2CCCC2)cc1 (configuration not stated),nt,nt,-33.9,nt,-8.3,17.7,nt,nt,nt,nt,nt
c1ccc(-c2nc3cc4ccccc4cc3[nH]2)nc1,93.8*,99.7*,-319.1,98.9*,4.4,-4.1,96.5*,97.1*,100.5*,95.6*,93.8*
Cc1ccc2nc(-c3ccc(N)cc3)sc2c1,94.7*,98.2*,-458.8,95.1*,-34.0,-47.8,95.9*,98.3*,101.9*,91.8*,44.7
COC(=O)/C=C1\OCc2c(F)cccc21,nt,nt,12.6,nt,4.7,2.8,nt,nt,nt,nt,nt
O=C(/C=C/c1ccccc1)c1ccc2c(c1)OCCCCO2,40.0,68.0*,22.9,88.5*,-1.5,-1.6,72.0*,59.0*,23.2,15.1,75.8*
CC(C)C[C@H]1CN(CCCC[C@@H]2CNC(=O)C(=O)N2Cc2ccccc2)C(=O)C(=O)N1CCc1ccccc1,nt,nt,23.6,nt,2.1,1.2,nt,nt,nt,nt,nt
COc1ccccc1NC(=O)C(=O)Nc1ccc2c(c1)N(C(=O)C1CC1)CCC2,-19.0,56.1*,6.0,-7.5,-2.3,-0.3,-8.4,-5.5,-9.2,4.6,1.2
COc1cc(OC)c(C(=O)O/N=C(\N)c2cccc(C)c2)cc1OC,0.5,0.5,-11.5,-10.5,10.1,5.5,nt,nt,nt,nt,nt
Nc1ncc(Br)cc1N=Cc1ccccc1,27.5,16.9,27.1,71.9*,2.8,15.6,11.7,9.0,18.8,18.2,13.9
O=C1c2ccccc2C(c2nnnn2-c2ccc3c(c2)OCCO3)N1CCOc1ccccc1 (configuration not stated),nt,nt,14.7,nt,-14.2,3.3,nt,nt,nt,nt,nt
O=C(Nc1ccc(Br)cc1)c1cc2ccccn2n1,70.5*,64.0*,37.3,-7.9,5.7,2.2,34.8,35.8,87.5*,64.9*,43.6
OC[C@@H]1CN(Cc2ccc(Cl)cc2)C[C@H](n2cnc3c(N4CCN(c5ccccc5)CC4)ncnc32)O1,nt,nt,17.2,nt,-9.2,-0.4,nt,nt,nt,nt,nt
CCCCCCn1cc(CN2CC(N(C)CCC)CS2(=O)=O)nn1 (configuration not stated),nt,nt,7.9,nt,0.7,1.4,nt,nt,nt,nt,nt
Cc1ccc(-c2ccc(SCC(=O)NC3CCCCC3)nn2)cc1,-7.4,-4.2,0.2,-11.7,-4.3,-1.0,nt,nt,nt,nt,nt
O=[N+]([O-])c1cccc(-c2nc(-c3ccncc3)no2)c1,-15.4,9.3,24.2,5.6,2.3,0.5,nt,nt,nt,nt,nt
COc1ccc(/C=N/NC(=O)c2ccoc2C)cc1O,-5.3,67.2*,-29.1,75.6*,-5.6,-0.4,68.5*,67.4*,88.9*,89.9*,72.7*
O=C(Nc1ccc(F)cc1)Oc1ccc[nH]c1=O,-3.9,53.1*,27.3,42.8,-7.0,3.9,4.1,4.6,22.3,18.8,21.0
O=C(Nc1ccc(-c2nc3cccnc3s2)cc1)c1ccco1,85.8*,89.5*,-384.8,93.2*,-10.0,-43.7,74.9*,91.3*,98.9*,79.3*,22.1
O=C(O)c1ccc(-n2nnc3ccccc32)c([N+](=O)[O-])c1,-8.5,-0.1,10.2,-25.8,-9.1,3.0,nt,nt,nt,nt,nt
COc1ccc(S(=O)(=O)N2CCOCC2)cc1NC(=O)Cc1ccc(F)cc1,nt,nt,14.5,nt,0.3,1.5,nt,nt,nt,nt,nt
SMILES,SENP8 block-1,SENP7 inh,SENP8 block-2,SENP6 block,NRP1-CendR mod,SENP1 FRET inh,SENP8 conf,SENP6 confirm,SENP7 conf,Casp3 SENP sel,SENP luc ctr
CCCCc1cc(=O)oc2cc(C)cc(OCC(=O)Nc3ccccn3)c12,30.5,13.1,-255.9,53.2*,3.8,3.0,40.3,33.8,68.2*,75.8*,53.4*
Cc1nc2ccccc2c(=O)n1/N=C/c1ccc([N+](=O)[O-])o1,1.1,7.0,nt,6.5,nt,nt,nt,nt,nt,nt,nt
O=C(NNC(=O)c1ccncc1)Nc1ccc(N=Nc2ccccc2)cc1,nt,nt,34.6,nt,19.3,0.9,nt,nt,nt,nt,nt
CCC(C)(C)NC(=O)C(c1ccc(C)o1)N(Cc1ccc2c(c1)OCO2)C(=O)c1snc(C(N)=O)c1N (configuration not stated),6.9,-8.2,-332.4,-6.8,3.3,-14.9,nt,nt,nt,nt,nt
Nc1c(Cl)cc(C(=O)NC2CC2)cc1Cl,nt,nt,19.1,nt,-1.0,1.4,nt,nt,nt,nt,nt
O/C(=C\c1ccc2ccccc2n1)c1ccncc1,90.4*,96.9*,-115.3,97.8*,-49.3,-26.5,93.9*,93.8*,101.5*,96.9*,93.9*
OC[C@@H]1CN(CCN2CCOCC2)C[C@H](n2cnc3c(N4CCCC4)ncnc32)O1,nt,nt,15.8,nt,2.6,-0.6,nt,nt,nt,nt,nt
CCOc1ccc(Cl)cc1-c1cc(C(=O)NCCOC)[nH]n1,nt,nt,4.8,nt,2.7,0.4,nt,nt,nt,nt,nt
Cc1ccc(OCC(O)CNC2CCCC2)c(C)c1 (configuration not stated),-4.5,-4.2,9.2,8.1,0.3,-1.4,nt,nt,nt,nt,nt
CSc1ccc(C2NN=C(c3ccccc3)S2)cc1 (configuration not stated),92.5*,98.9*,-425.8,91.7*,0.5,2.9,51.9*,53.3*,37.8,59.7*,28.1
